Compounds with a hit are over-represented: about 2.3% of the library has one in this group of screens.
TRPC4 PAM: allosteric potentiators of mouse TRPC4 channel; AID 2227; 310,000 compounds, 0.42% hits; B-score at 10 µM; Q9QUQ5; HEK293 TRPC4beta/mu-opioid, DAMGO EC20, Fluo-4 Ca2+ flux; active compounds read high;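 active means B-score of calcium response area above 5 SD of library B-scores, with initial fluorescence ratio within 5 SD of library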;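 further: B-score of integrated fluorescence ratio over time as area under calcium response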
TRPC6 inhibitor: blocks the mouse TRPC6 cation channel | Q61143 | HEK293-TRPC6, membrane potential dye, ACh-evoked depolarization; active compounds read low | B-score at 10 µM | 310,000 compounds, 1.1% hits | AID 2553;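 active means B-score under library mean minus 3 SD, initial fluorescence not abnormally high, positive integrated signal ratio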;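 further: B-score derived from integrated fluorescence ratio over the kinetic read; more negative B-score means stronger inhibition of depolarization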
TRPC4 agonist: opens the mouse TRPC4 cation channel; Q9QUQ5; HEK293 TRPC4beta/mu-opioid, Fluo4 calcium fluorescence; active compounds read high; B-score at 10 µM; 310,000 compounds, 0.49% hits; AID 2237;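 active means B-score above 5 SD of library B-scores, and initial fluorescence ratio not above library mean plus 5 SD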;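 further: positive B-score marks a calcium rise read as TRPC4 activation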
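System – HEK293 cells stably co-expressing mouse TRPC4beta and mu-opioid receptor · Signal – Fluo4 calcium-sensitive dye fluorescence, kinetic, 1 Hz baseline · Benchmarks – buffer (low) and maximal DAMGO (high) · Read-out – B score of integrated fluorescence ratio per well · Incubation – dye loading 45 min room temperature, 110 s kinetic read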
TRPC4 block: inhibitors of mouse TRPC4 channel; HEK293 TRPC4beta/mu-opioid, DAMGO-evoked Fluo4 calcium flux; active compounds read low; B-score at 10 µM; 300,000 compounds, 0.39% hits; AID 2247;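 active means B-score over 3 SD under the library average, no early fluorescence shift, positive overall ratio signal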
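Assay system: TRPC4beta/mu-opioid receptor HEK293 cell line; compound dosing: single concentration per test compound; detection: Fluo4 Ca2+ flux fluorescence; evaluation: per-well B score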
TRPC6 activator: activators of mouse TRPC6 channel; Q61143; HEK293-TRPC6 membrane potential dye fluorescence; active compounds read high; B-score at 10 µM; 310,000 compounds, 0.13% hits; AID 2550;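 active means B-score of the integrated fluorescence ratio above library mean plus 3 SD, and starting fluorescence ratio within library mean plus 5 SD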;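 further: higher score means more depolarization so channel activation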
TRPC4 sel inh 2: second check of whether TRPC6 inhibitors also affect mouse TRPC4; shares compounds with TRPC6 inhibitor; HEK293 TRPC4/MOR, membrane potential dye fluorescence; channel activated by saturating DAMGO dose; inhibition, % at 10 µM; 920 compounds, 42% hits; AID 2776;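 active means compounds whose fluorescence signal differed from control wells by over 3 SD, either direction, in both duplicate plates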
TRPC4 spec: tests whether TRPC6 inhibitors also affect mouse TRPC4; shares compounds with TRPC6 inhibitor; HEK293 TRPC4/mu-opioid, membrane potential fluorescence; activity change, negative = inhibition, % at 10 µM; 920 compounds, 61% hits; AID 2777;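 active means rise or fall in signal beyond 3 SD of buffer-only wells in both replicate plates, either sign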;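 further: integrated kinetic ratio of fluorescence range over baseline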
HEK293 MPD ctr 2-1: second check of TRPC6 inhibitor effects in parental HEK293 cells. shares compounds with TRPC6 inhibitor. signal change vs control, % at 10 µM. 920 compounds, 31% hits. AID 2779. parental HEK293 membrane potential dye fluorescence; maximal acetylcholine challenge after compound addition;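 active means membrane potential signal moving either way by over 3 SD of the maximum-effect control, in both duplicate plates, meaning non-specific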
HEK293 MPD ctr-1: parental HEK293 nonspecific activity of TRPC6 inhibitors | shares compounds with TRPC6 inhibitor | 920 compounds, 60% hits | membrane potential signal change, % at 10 µM | parental HEK293 membrane potential dye fluorescence;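 active means membrane potential signal shifting up or down by more than 3 SD of buffer-only wells, on both duplicate plates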
HEK293 MPD ctr-2: parental HEK293 nonspecific activity of TRPC6 modulators. shares compounds with TRPC6 inhibitor. membrane potential signal change, % at 10 µM. AID 488924. 2,400 compounds, 51% hits. membrane potential dye fluorescence;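 active means membrane potential signal moves up or down beyond 5 SD from buffer-only wells, on both duplicate plates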
HEK293 MPD ctr 2-2: second counter-screen for TRPC6 modulators: effect in parental HEK293 cells; shares compounds with TRPC6 inhibitor; membrane potential dye fluorescence; after compound, maximal acetylcholine stimulation; inhibition, % at 10 µM; 2,400 compounds, 14% hits;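 active means membrane potential signal drops by more than 5 SD from the mean control signal, in both duplicate plates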;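 further: plate controls were acetylcholine ECmax control wells for no effect and buffer only wells for full effect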
TRPC4/MOR mod: mouse TRPC4 off-target activity of TRPC6 modulators | shares compounds with TRPC6 inhibitor | HEK293 TRPC4/mu-opioid, membrane potential fluorescence | percent change from control (negative = decrease, positive = increase), % at 10 µM | 2,400 compounds, 69% hits | AID 488927;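 active means membrane potential signal moved up or down beyond 5 SD of buffer control wells, in both duplicate plates, actives on both sides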;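 further: plate controls were assay buffer wells for no effect and DAMGO maximal-effect wells for full effect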
TRPC4 ctr inh 2: second check of whether TRPC6 modulators also affect mouse TRPC4; shares compounds with TRPC6 inhibitor; HEK293 TRPC4/mu-opioid, membrane potential dye fluorescence; stimulated with maximal-effect DAMGO; inhibition, % at 10 µM; 2,400 compounds, 55% hits;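 active means drop in membrane potential signal beyond 5 SD of the control wells in both duplicate plates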;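 further: TRPC4 counter screen for TRPC6 hits run under conditions tuned for TRPC6 not TRPC4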
TRPC6 inh conf: confirmation of mouse TRPC6 inhibitors. shares compounds with TRPC6 inhibitor. HEK293-TRPC6, membrane potential dye, ACh-evoked depolarization. inhibition, % at 10 µM. 3,300 compounds, 43% hits. AID 488960;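 active means fluorescence ratio falls more than 5 SD below the full-stimulation control mean, in both duplicate runs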;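 further: integrated fluorescence ratio of peak minus minimum over baseline after agonist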
TRPC6 act conf: mouse TRPC6 activator confirmation; shares compounds with TRPC6 inhibitor; HEK293-TRPC6 membrane potential dye fluorescence, FDSS; activation, % at 10 µM; 2,800 compounds, 11% hits; AID 488961;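 active means ratio signal rise beyond 5 SD above unstimulated control wells' mean, seen in both duplicate runs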;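 further: plate controls were buffer EC0 wells for no effect and acetylcholine ECmax response for full effect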
Active calls of the source: *; ! = not active in a repeat.

Screening CCc1ccccc1NC(=O)NNS(=O)(=O)c1cc(C)ccc1C returned TRPC4 PAM inactive, TRPC6 inhibitor inactive, TRPC4 agonist inactive, TRPC4 block inactive and TRPC6 activator inactive.
COc1ccccc1OCCNC(=O)C1CC(=O)N(c2ccc3c(c2)OCCO3)C1 (centres undefined) was read as TRPC4 PAM inactive, TRPC6 inhibitor inactive, TRPC4 agonist inactive, TRPC4 block inactive and TRPC6 activator inactive.
COc1ccccc1C(=O)NCC(=O)NCC1(N2CCCCC2)CCCCC1 was read as TRPC4 PAM inactive, TRPC6 inhibitor inactive, TRPC4 agonist inactive, TRPC4 block inactive and TRPC6 activator inactive.
For CCOc1ccc(N(C)c2ccc(/C=C3/SC(=S)NC3=O)cc2)cc1 the results were TRPC4 PAM inactive, TRPC6 inhibitor inactive, TRPC4 agonist inactive, TRPC4 block inactive, TRPC6 activator 18*, HEK293 MPD ctr-2 inactive, HEK293 MPD ctr 2-2 inactive, TRPC4/MOR mod 82%*, TRPC4 ctr inh 2 inactive, TRPC6 inh conf inactive and TRPC6 act conf inactive.
For Cc1ccc(C(OCCN(C)C)c2cccc(C(F)(F)F)c2)cc1 (centres undefined) the results were TRPC4 PAM inactive, TRPC6 inhibitor -5.4*, TRPC4 agonist inactive, TRPC4 block inactive, TRPC6 activator inactive, HEK293 MPD ctr-2 inactive, HEK293 MPD ctr 2-2 inactive, TRPC4/MOR mod 18%*, TRPC4 ctr inh 2 38%* and TRPC6 inh conf inactive.
Screening C[n+]1c2n(c3ccccc31)N=C(c1ccccc1)CS2 returned TRPC4 PAM inactive, TRPC6 inhibitor -5.2*!, TRPC4 agonist inactive, TRPC4 block inactive, TRPC6 activator inactive, HEK293 MPD ctr-2 -159%*, HEK293 MPD ctr 2-2 inactive, TRPC4/MOR mod -26%*, TRPC4 ctr inh 2 50%*, TRPC6 inh conf inactive and TRPC6 act conf inactive.
For Cc1cccn2c(=O)c3cc(C(=O)NC4CCCC4)c(=N)n(CC4CCCO4)c3nc12 (centres undefined) the results were TRPC4 PAM inactive, TRPC6 inhibitor -5.8*, TRPC4 agonist inactive, TRPC4 block inactive, TRPC6 activator inactive, HEK293 MPD ctr-2 inactive, HEK293 MPD ctr 2-2 inactive, TRPC4/MOR mod inactive, TRPC4 ctr inh 2 32%*, TRPC6 inh conf inactive and TRPC6 act conf inactive.
For NCC(O)(c1ccc(Cl)cc1)c1ccc(Cl)cc1 the results were TRPC4 PAM inactive, TRPC6 inhibitor -6.3*, TRPC4 agonist inactive, TRPC4 block inactive, TRPC6 activator inactive, HEK293 MPD ctr-2 inactive, HEK293 MPD ctr 2-2 inactive, TRPC4/MOR mod inactive, TRPC4 ctr inh 2 40%*, TRPC6 inh conf inactive and TRPC6 act conf inactive.
CN1CCN(C(=O)c2ccc(COc3cc(Cl)ccc3Cl)o2)CC1 was read as TRPC4 PAM inactive, TRPC6 inhibitor -5.7*, TRPC4 agonist inactive, TRPC4 block inactive, TRPC6 activator inactive, HEK293 MPD ctr-2 127%*, HEK293 MPD ctr 2-2 inactive, TRPC4/MOR mod 22%*, TRPC4 ctr inh 2 inactive and TRPC6 inh conf inactive.
For COc1ccc(NC(=O)C2CCCN(CCCc3ccccc3)C2)cc1OCC(C)C (centres undefined) the results were TRPC4 PAM inactive, TRPC6 inhibitor -7.3*, TRPC4 agonist inactive, TRPC4 block inactive, TRPC6 activator inactive, TRPC4 sel inh 2 76%*, TRPC4 spec inactive, HEK293 MPD ctr 2-1 226%*, HEK293 MPD ctr-1 inactive, TRPC6 inh conf inactive and TRPC6 act conf inactive.
Screening CN(C)S(=O)(=O)N1CCN(c2ccccc2Cl)CC1 returned TRPC4 PAM inactive, TRPC6 inhibitor inactive, TRPC4 agonist inactive, TRPC4 block inactive and TRPC6 activator inactive.
Screening COc1ccccc1Nc1ncnc2c1c(C)c(C)n2CCCN(C)C returned TRPC4 PAM inactive, TRPC6 inhibitor -5.2*, TRPC4 agonist inactive, TRPC4 block inactive, TRPC6 activator inactive, HEK293 MPD ctr-2 -101%*, HEK293 MPD ctr 2-2 inactive, TRPC4/MOR mod -23%*, TRPC4 ctr inh 2 74%*, TRPC6 inh conf 54%* and TRPC6 act conf inactive.
`C[n+]1ccccc1/C=C/c1ccc(F)c(F)c1` gave TRPC4 PAM inactive, TRPC6 inhibitor -7.2*, TRPC4 agonist inactive, TRPC4 block inactive, TRPC6 activator inactive, TRPC4 sel inh 2 inactive, TRPC4 spec -34%*, HEK293 MPD ctr 2-1 34%*, HEK293 MPD ctr-1 -596%*, TRPC6 inh conf 80%* and TRPC6 act conf inactive.
Screening c1cnc2ccc(C(c3nnnn3C3CCCCC3)N3CCCCC3)cc2c1 (centres undefined) returned TRPC4 PAM inactive, TRPC6 inhibitor -5.9*, TRPC4 agonist inactive, TRPC4 block inactive, TRPC6 activator inactive, HEK293 MPD ctr-2 149%*, HEK293 MPD ctr 2-2 inactive, TRPC4/MOR mod 35%*, TRPC4 ctr inh 2 30%* and TRPC6 inh conf 54%*.
Screening COC(=O)c1cn(-c2ccccc2)nc1-c1ccc(OC)cc1 returned TRPC4 PAM inactive, TRPC6 inhibitor inactive, TRPC4 agonist inactive, TRPC4 block inactive and TRPC6 activator inactive.

High-throughput results from PubChem BioAssay.
